Measurements published in ChEMBL document CHEMBL5108039, “Piperazine tethered bergenin heterocyclic hybrids: design, synthesis, anticancer activity, and molecular docking studies” (RSC Med Chem, 2022).

Columns and labels:
SCC-9 [1] = test: Cell cycle arrest in human SCC-9 cells assessed as accumulation at G0/G1 phase at 92 uM incubated for 24 hrs by flow cytometry (reference value: 70.8 %); format: functional
SCC-9 [2] = test: Induction of apoptosis in human SCC-9 cells assessed as necrotic cells at 92 uM incubated for 24 hrs by Annexin V-FITC/PI staining based flow cytometric analysis (reference value: 0.1 %); format: functional
CAL-27 [3] = test: Cell cycle arrest in human CAL-27 cells assessed as accumulation at G0/G1 phase at 63 uM incubated for 24 hrs by flow cytometry (reference value: 77.6 %); format: functional
CAL-27 [4] = test: Induction of apoptosis in human CAL-27 cells assessed as late apoptotic cells at 63 uM incubated for 24 hrs by Annexin V-FITC/PI staining based flow cytometric analysis (reference value: 0.1 %); format: functional
Method in brief: (§1)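 CAL27 cells were treated with vehicle, doxorubicin or test compounds at 10–63 μM, and apoptosis was assessed by annexin V–FITC/PI staining with flow cytometry. Cells were scored as live, early apoptotic, late apoptotic or necrotic. The vehicle was DMSO (0.01%).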

SCC-9 [5] = test: Induction of apoptosis in human SCC-9 cells assessed as live cells at 92 uM incubated for 24 hrs by Annexin V-FITC/PI staining based flow cytometric analysis (reference value: 95.7 %); format: functional
CAL-27 [6] = test: Cell cycle arrest in human CAL-27 cells assessed as accumulation at G0/G1 phase at 31.5 uM incubated for 24 hrs by flow cytometry (reference value: 77.6 %); format: functional
HCT-15 = test: Cytotoxicity against human HCT-15 cells assessed as cell growth inhibition; format: functional, cell-based
Method in brief: (§2)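 Compounds were dissolved in sterile DMSO as 10 mg ml−1 stocks and tested for in vitro growth inhibition of human cancer cell lines. Doxorubicin was the standard drug and DMSO (0.01%) the vehicle control. IC50 values are reported as means.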

CAL-27 [7] = test: Cytotoxicity against human CAL-27 cells assessed as cell growth inhibition; format: functional, cell-based; method in brief: as §2
SCC-9 [8] = test: Induction of apoptosis in human SCC-9 cells assessed as necrotic cells at 46 uM incubated for 24 hrs by Annexin V-FITC/PI staining based flow cytometric analysis (reference value: 0.1 %); format: functional
CAL-27 [9] = test: Induction of apoptosis in human CAL-27 cells assessed as necrotic cells at 31.5 uM incubated for 24 hrs by Annexin V-FITC/PI staining based flow cytometric analysis (reference value: 0.0 %); format: functional
CAL-27 [10] = test: Cell cycle arrest in human CAL-27 cells assessed as accumulation at G2/M phase at 31.5 uM incubated for 24 hrs by flow cytometry (reference value: 11.9 %); format: functional
MCF7 = test: Cytotoxicity against human MCF7 cells assessed as cell growth inhibition; format: functional, cell-based; method in brief: as §2
SCC-9 [11] = test: Cell cycle arrest in human SCC-9 cells assessed as accumulation at G0/G1 phase at 46 uM incubated for 24 hrs by flow cytometry (reference value: 70.8 %); format: functional
CAL-27 [12] = test: Induction of apoptosis in human CAL-27 cells assessed as live cells at 31.5 uM incubated for 24 hrs by Annexin V-FITC/PI staining based flow cytometric analysis (reference value: 99.8 %); format: functional; method in brief: as §1
CAL-27 [13] = test: Cell cycle arrest in human CAL-27 cells assessed as accumulation at S phase at 63 uM incubated for 24 hrs by flow cytometry (reference value: 3.6 %); format: functional
SCC-9 [14] = test: Cytotoxicity against human SCC-9 cells assessed as cell growth inhibition; format: functional, cell-based; method in brief: as §2
CAL-27 [15] = test: Induction of apoptosis in human CAL-27 cells assessed as late apoptotic cells at 31.5 uM incubated for 24 hrs by Annexin V-FITC/PI staining based flow cytometric analysis (reference value: 0.1 %); format: functional; method in brief: as §1
A549 = test: Cytotoxicity against human A549 cells assessed as cell growth inhibition; format: functional, cell-based
Method in brief: (§3)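 Compounds were dissolved in sterile DMSO as 10 mg ml−1 stocks and tested in vitro for cytotoxicity in a cell-line panel, with DMSO (0.01%) as vehicle control and doxorubicin as standard. Mean IC50 values were reported, and the normal lung epithelial cells were tested up to 100 μM.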

CAL-27 [16] = test: Cell cycle arrest in human CAL-27 cells assessed as accumulation at G2/M phase at 63 uM incubated for 24 hrs by flow cytometry (reference value: 11.9 %); format: functional
SCC-9 [17] = test: Induction of apoptosis in human SCC-9 cells assessed as early apoptotic cells at 46 uM incubated for 24 hrs by Annexin V-FITC/PI staining based flow cytometric analysis (reference value: 2.8 %); format: functional
SCC-9 [18] = test: Cell cycle arrest in human SCC-9 cells assessed as accumulation at S phase at 46 uM incubated for 24 hrs by flow cytometry (reference value: 14.4 %); format: functional
CAL-27 [19] = test: Induction of apoptosis in human CAL-27 cells assessed as early apoptotic cells at 31.5 uM incubated for 24 hrs by Annexin V-FITC/PI staining based flow cytometric analysis (reference value: 0.1 %); format: functional; method in brief: as §1
SCC-9 [20] = test: Induction of apoptosis in human SCC-9 cells assessed as live cells at 46 uM incubated for 24 hrs by Annexin V-FITC/PI staining based flow cytometric analysis (reference value: 95.7 %); format: functional
CAL-27 [21] = test: Induction of apoptosis in human CAL-27 cells assessed as live cells at 63 uM incubated for 24 hrs by Annexin V-FITC/PI staining based flow cytometric analysis (reference value: 99.8 %); format: functional; method in brief: as §1
SCC-9 [22] = test: Cell cycle arrest in human SCC-9 cells assessed as accumulation at S phase at 92 uM incubated for 24 hrs by flow cytometry (reference value: 14.4 %); format: functional
CAL-27 [23] = test: Induction of apoptosis in human CAL-27 cells assessed as necrotic cells at 63 uM incubated for 24 hrs by Annexin V-FITC/PI staining based flow cytometric analysis (reference value: 0.0 %); format: functional
CAL-27 [24] = test: Cell cycle arrest in human CAL-27 cells assessed as accumulation at S phase at 31.5 uM incubated for 24 hrs by flow cytometry (reference value: 3.6 %); format: functional
[25] = Cytotoxicity against human BEAS-2B cells assessed as cell growth inhibition; format: toxicity, cell-based; method in brief: as §3
CAL-27 [26] = test: Induction of apoptosis in human CAL-27 cells assessed as early apoptotic cells at 63 uM incubated for 24 hrs by Annexin V-FITC/PI staining based flow cytometric analysis (reference value: 0.1 %); format: functional; method in brief: as §1
SCC-9 [27] = test: Induction of apoptosis in human SCC-9 cells assessed as late apoptotic cells at 46 uM incubated for 24 hrs by Annexin V-FITC/PI staining based flow cytometric analysis (reference value: 1.4 %); format: functional
SCC-9 [28] = test: Cell cycle arrest in human SCC-9 cells assessed as accumulation at G2/M phase at 92 uM incubated for 24 hrs by flow cytometry (reference value: 14.2 %); format: functional
SCC-9 [29] = test: Cell cycle arrest in human SCC-9 cells assessed as accumulation at G2/M phase at 46 uM incubated for 24 hrs by flow cytometry (reference value: 14.2 %); format: functional
SCC-9 [30] = test: Induction of apoptosis in human SCC-9 cells assessed as early apoptotic cells at 92 uM incubated for 24 hrs by Annexin V-FITC/PI staining based flow cytometric analysis (reference value: 2.8 %); format: functional
SCC-9 [31] = test: Induction of apoptosis in human SCC-9 cells assessed as late apoptotic cells at 92 uM incubated for 24 hrs by Annexin V-FITC/PI staining based flow cytometric analysis (reference value: 1.4 %); format: functional

COc1c(O)c(CN2CCN(CC(=O)Nc3nc4ccc(C)cc4s3)CC2)c2c(c1O)C1O[C@H](CO)[C@@H](O)[C@H](O)C1OC2=O (some centres undefined)
Activity (SCC-9 [1]): 85.7% | Activity (SCC-9 [2]): 27% | Activity (CAL-27 [3]): 82.1% | Activity (CAL-27 [4]): 4.2% | Activity (SCC-9 [5]): 53.5% | Activity (CAL-27 [6]): 85.4% | IC50 (HCT-15): > 100 µM | IC50 (CAL-27 [7]): 63.7 µM | Activity (SCC-9 [8]): 37.6% | Activity (CAL-27 [9]): 0.4% | Activity (CAL-27 [10]): 11.5% | IC50 (MCF7): 74.5 µM | Activity (SCC-9 [11]): 76.9% | Activity (CAL-27 [12]): 89% | Activity (CAL-27 [13]): 3.2% | IC50 (SCC-9 [14]): 91.9 µM | Activity (CAL-27 [15]): 2.6% | IC50 (A549): 90.6 µM | Activity (CAL-27 [16]): 15.3% | Activity (SCC-9 [17]): 9.4% | Activity (SCC-9 [18]): 11.3% | Activity (CAL-27 [19]): 8.3% | Activity (SCC-9 [20]): 38.2% | Activity (CAL-27 [21]): 81.1% | Activity (SCC-9 [22]): 4.9% | Activity (CAL-27 [23]): 3% | Activity (CAL-27 [24]): 3.7% | IC50 [25]: > 100 µM | Activity (CAL-27 [26]): 11.7% | Activity (SCC-9 [27]): 14.7% | Activity (SCC-9 [28]): 9.4% | Activity (SCC-9 [29]): 11.7% | Activity (SCC-9 [30]): 7.5% | Activity (SCC-9 [31]): 12%
